Results reported in ChEMBL document CHEMBL2417515, “Microwave assisted synthesis of some hybrid molecules derived from norfloxacin and investigation of their biological activities” (Eur J Med Chem, 2013).
Converted amounts (≈) assume the structure as drawn. The source made the active and inactive calls. The rule behind the calls is not given here.

Key:
Candida albicans = test: Antimicrobial activity against Candida albicans ATCC 60193 after 18 to 24 hrs by double microdilution method; type: functional
[1] = tested on: Mycolicibacterium smegmatis; test: Antimicrobial activity against Mycobacterium smegmatis ATCC 607 after 48 to 72 hrs by double microdilution method; type: functional
[2] = tested on: Yersinia pseudotuberculosis; test: Antimicrobial activity against Yersinia pseudotuberculosis ATCC 911 after 18 to 24 hrs by double microdilution method; type: functional
In short: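 Double broth microdilution MIC (µg/mL). Mueller-Hinton broth pH 7.3; plates incubated 18–24 h at 35 °C. Compounds dissolved in […] as 20.000 µg/mL stock. Ampicillin as reference antibacterial; DMSO diluted 1:10 as solvent control.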

Saccharomyces cerevisiae = test: Antimicrobial activity against Saccharomyces cerevisiae RSKK 251 after 18 to 24 hrs by double microdilution method; type: functional
Pseudomonas aeruginosa = test: Antimicrobial activity against Pseudomonas aeruginosa ATCC 43288 after 18 to 24 hrs by double microdilution method; type: functional
In short: (§1)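 Twofold broth microdilution in Mueller-Hinton broth, pH 7.3. Compounds come from 20.000 µg/mL stocks in hexane. […] Ampicillin serves as reference drug and DMSO diluted 1:10 as solvent control.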

Enterococcus faecalis = test: Antimicrobial activity against Enterococcus faecalis ATCC 29212 after 18 to 24 hrs by double microdilution method; type: functional; in short: as §1
Staphylococcus aureus = test: Antimicrobial activity against Staphylococcus aureus ATCC 25923 after 18 to 24 hrs by double microdilution method; type: functional; in short: as §1
Bacillus cereus = test: Antimicrobial activity against Bacillus cereus 702 Roma after 18 to 24 hrs by double microdilution method; type: functional; in short: as §1
Urease = Urease (Canavalia ensiformis, UniProt P07374); test: Inhibition of Jack bean urease using urea as substrate assessed as production of ammonia after 15 mins
Urease, sequence (P07374 whole entry): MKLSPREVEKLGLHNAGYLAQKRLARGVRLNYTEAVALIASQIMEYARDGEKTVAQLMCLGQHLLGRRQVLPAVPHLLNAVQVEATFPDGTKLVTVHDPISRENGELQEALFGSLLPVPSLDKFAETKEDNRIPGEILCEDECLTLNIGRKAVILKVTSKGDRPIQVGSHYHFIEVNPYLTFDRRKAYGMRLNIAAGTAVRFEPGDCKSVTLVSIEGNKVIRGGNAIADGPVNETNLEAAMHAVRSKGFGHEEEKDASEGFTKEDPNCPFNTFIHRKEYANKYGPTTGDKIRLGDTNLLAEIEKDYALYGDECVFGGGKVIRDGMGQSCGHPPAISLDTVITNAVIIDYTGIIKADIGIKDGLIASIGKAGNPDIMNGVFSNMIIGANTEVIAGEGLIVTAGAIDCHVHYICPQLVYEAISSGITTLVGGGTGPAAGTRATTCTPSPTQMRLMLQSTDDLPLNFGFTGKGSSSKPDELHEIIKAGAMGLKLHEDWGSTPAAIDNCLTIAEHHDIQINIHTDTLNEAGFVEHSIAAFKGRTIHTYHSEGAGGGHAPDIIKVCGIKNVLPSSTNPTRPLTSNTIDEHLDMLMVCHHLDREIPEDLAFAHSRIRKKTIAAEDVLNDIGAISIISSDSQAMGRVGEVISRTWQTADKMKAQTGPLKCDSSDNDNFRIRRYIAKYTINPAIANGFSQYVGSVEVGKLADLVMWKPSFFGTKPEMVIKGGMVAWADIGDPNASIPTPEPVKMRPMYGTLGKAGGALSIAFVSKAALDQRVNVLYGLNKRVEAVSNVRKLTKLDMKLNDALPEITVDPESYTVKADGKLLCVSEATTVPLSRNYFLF
In short: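 Jack bean urease in buffer (100 mM urea, 0.01 M K2HPO4, 1 mM EDTA, 0.01 M LiCl, pH 8.2) incubated with compound 15 min at room temperature. Ammonia read by indophenol method (phenol/nitroprusside plus NaOH/NaOCl), absorbance 625 nm after 20 min. % inhibition = 100 − (OD test/OD control)×100. IC50 from serial concentrations (250 to 0.114 µg/mL), triplicate; thiourea standard.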

[3] = target: Urease (Canavalia ensiformis) (UniProt P07374); test: Inhibition of Jack bean urease using urea as substrate assessed as production of ammonia at 100 ug/ml after 15 mins
Urease (Canavalia ensiformis), sequence (P07374 whole entry, looked up): as the sequence (P07374 whole entry) above
In short: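 Jack bean urease with buffer (100 mM urea, 0.01 M K2HPO4, 1 mM EDTA, 0.01 M LiCl, pH 8.2) and compound, 15 min at room temperature. Ammonia read by indophenol method (phenol/nitroprusside plus NaOH/NaOCl), A625 after 20 min. % inhibition = 100 − (OD test/OD control)×100. Thiourea as standard; triplicates.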

| SMILES | MIC (Candida albicans) | MIC [1] | MIC [2] | MIC (Saccharomyces cerevisiae) | MIC (Pseudomonas aeruginosa) | MIC (Enterococcus faecalis) | MIC (Staphylococcus aureus) | MIC (Bacillus cereus) | IC50 (Urease) [µM] | inhibition [3] [%] |
| --- | --- | --- | --- | --- | --- | --- | --- | --- | --- | --- |
| CCn1cc(C(=O)O)c(=O)c2cc(F)c(N3CCN(c4ccc(NC(=S)NCCCN5CCOCC5)cc4F)CC3)cc21 | inactive | inactive | 62.5 µg/mL (≈ 102 µM) | inactive | 500 µg/mL (≈ 813 µM) | 31.2 µg/mL (≈ 50.8 µM) | 15.6 µg/mL (≈ 25.4 µM) | 125 µg/mL (≈ 203 µM) |  |  |
| CCn1cc(C(=O)O)c(=O)c2cc(F)c(N3CCN(c4ccc(/N=c5\sc(-c6ccc(Cl)cc6)cn5Cc5ccccc5)cc4F)CC3)cc21 | 250 µg/mL (≈ 351 µM) | inactive | inactive | 250 µg/mL (≈ 351 µM) | inactive | 250 µg/mL (≈ 351 µM) | inactive | inactive |  |  |
| CCNC(=S)Nc1ccc(N2CCN(c3cc4c(cc3F)c(=O)c(C(=O)O)cn4CC)CC2)c(F)c1 | 250 µg/mL (≈ 485 µM) | inactive | inactive | 250 µg/mL (≈ 485 µM) | inactive | inactive | inactive | inactive |  |  |
| COc1ccc(/C=N\NC(=O)CN2CCN(c3ccccc3OC)CC2)cc1O | 62.5 µg/mL (≈ 157 µM) | 31.3 µg/mL (≈ 78.6 µM) | 31.3 µg/mL (≈ 78.6 µM) | 31.3 µg/mL (≈ 78.6 µM) | 31.3 µg/mL (≈ 78.6 µM) | 15.6 µg/mL (≈ 39.2 µM) | 31.3 µg/mL (≈ 78.6 µM) | 31.3 µg/mL (≈ 78.6 µM) |  |  |
| CCn1cc(C(=O)O)c(=O)c2cc(F)c(N3CCN(C(=O)CCl)CC3)cc21 | inactive | 0.42 µg/mL (≈ 1.06 µM) | 1.7 µg/mL (≈ 4.29 µM) | inactive | 15.6 µg/mL (≈ 39.4 µM) | 0.21 µg/mL (≈ 0.531 µM) | 0.21 µg/mL (≈ 0.531 µM) | 0.21 µg/mL (≈ 0.531 µM) |  |  |
| CCn1cc(C(=O)O)c(=O)c2cc(F)c(N3CCN(c4ccc([N+](=O)[O-])cc4F)CC3)cc21 | inactive | inactive | 31.5 µg/mL (≈ 68.7 µM) | inactive | inactive | inactive | inactive | inactive |  |  |
| CCn1cc(-c2ccc(Cl)cc2)s/c1=N\c1ccc(N2CCN(c3cc4c(cc3F)c(=O)c(C(=O)O)cn4CC)CC2)c(F)c1 | inactive | inactive | inactive | inactive | inactive | inactive | inactive | 1000 µg/mL (≈ 1540 µM) |  |  |
| CCN1CC(=O)S/C1=N\c1ccc(N2CCN(c3cc4c(cc3F)c(=O)c(C(=O)O)cn4CC)CC2)c(F)c1 | 250 µg/mL (≈ 450 µM) | inactive | inactive | 250 µg/mL (≈ 450 µM) | inactive | 250 µg/mL (≈ 450 µM) | 250 µg/mL (≈ 450 µM) | 250 µg/mL (≈ 450 µM) |  |  |
| NC(N)=S [THIOUREA] |  |  |  |  |  |  |  |  | 678 |  |
| CCn1cc(C(=O)O)c(=O)c2cc(F)c(N3CCN(c4ccc(NC(=O)NCc5ccccc5)cc4F)CC3)cc21 | 500 µg/mL (≈ 890 µM) | inactive | inactive | 250 µg/mL (≈ 445 µM) | inactive | 500 µg/mL (≈ 890 µM) | 500 µg/mL (≈ 890 µM) | 500 µg/mL (≈ 890 µM) |  |  |
| CCn1cc(C(=O)O)c(=O)c2cc(F)c(N3CCN(c4ccc(N)cc4F)CC3)cc21 | inactive | 1.95 µg/mL (≈ 4.55 µM) | < 1.9 µg/mL | inactive | 7.81 µg/mL (≈ 18.2 µM) | < 1.9 µg/mL | < 1.9 µg/mL | < 1.9 µg/mL |  |  |
| OC(Cn1cncn1)(Cn1cncn1)c1ccc(F)cc1F [FLUCONAZOLE] | < 8 µg/mL |  |  | < 8 µg/mL |  |  |  |  |  |  |
| COc1ccccc1N1CCN(CC(=O)N/N=C\c2ccccc2O)CC1 | 250 µg/mL (≈ 679 µM) | 31.3 µg/mL (≈ 85 µM) | 31.3 µg/mL (≈ 85 µM) | 62.5 µg/mL (≈ 170 µM) | 62.5 µg/mL (≈ 170 µM) | 15.6 µg/mL (≈ 42.3 µM) | 31.3 µg/mL (≈ 85 µM) | 31.3 µg/mL (≈ 85 µM) |  |  |
| CCn1cc(C(=O)O)c(=O)c2cc(F)c(N3CCN(c4ccc(/N=C5\SC(=O)CN5Cc5ccccc5)cc4F)CC3)cc21 | 250 µg/mL (≈ 405 µM) | 62.5 µg/mL (≈ 101 µM) | 62.5 µg/mL (≈ 101 µM) | 250 µg/mL (≈ 405 µM) | inactive | 125 µg/mL (≈ 202 µM) | 125 µg/mL (≈ 202 µM) | 125 µg/mL (≈ 202 µM) |  |  |
| CC1(C)S[C@@H]2[C@H](NC(=O)[C@H](N)c3ccccc3)C(=O)N2[C@H]1C(=O)O [AMPICILLIN] |  |  | 18 µg/mL (≈ 51.5 µM) |  | > 128 µg/mL | 10 µg/mL (≈ 28.6 µM) | 35 µg/mL (≈ 100 µM) | 15 µg/mL (≈ 42.9 µM) |  |  |
| CCn1cc(C(=O)O)c(=O)c2cc(F)c(N3CCN(C(=O)CSc4nnc(CN5CCN(c6ccccc6OC)CC5)n4-c4ccccc4)CC3)cc21 |  |  |  |  |  |  |  |  | 27.7 | 86.2 |
| CCn1cc(C(=O)O)c(=O)c2cc(F)c(N3CCN(c4ccc(NC(=S)NCc5ccccc5)cc4F)CC3)cc21 | inactive | 0.97 µg/mL (≈ 1.68 µM) | < 1.9 µg/mL | inactive | 31.5 µg/mL (≈ 54.5 µM) | < 1.9 µg/mL | < 1.9 µg/mL | < 1.9 µg/mL |  |  |
| CN[C@@H]1[C@H](O[C@H]2[C@H](O[C@H]3[C@H](O)[C@@H](O)[C@H](N=C(N)N)[C@@H](O)[C@@H]3N=C(N)N)O[C@@H](C)[C@]2(O)C=O)O[C@@H](CO)[C@H](O)[C@H]1O [STREPTOMYCIN] |  | 4 µg/mL (≈ 6.88 µM) |  |  |  |  |  |  |  |  |
